# Bioassay records deposited in PubChem BioAssay by several laboratories.
# MC4R antag cAMP: MC4R antagonists of cAMP signaling, primary screen, cell-based, TR-FRET, antagonist arm of biased-ligand search; AID 540295, 2011; Melanocortin receptor 4 (Homo sapiens), P32245; 360,000 compounds, 0.48% hits; MC4R-expressing cells, MTII-stimulated cAMP, LANCE TR-FRET; inhibition, % at 6.5 µM;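 active = inhibition above its plate's cutoff, the mean of tested wells on that plate plus 3 SD, cut at about 29% in these data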;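 note: 0% = Melanotan II alone and 100% = Melanotan II plus saturating MCL0020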
# Target sequence (P32245 whole entry, looked up): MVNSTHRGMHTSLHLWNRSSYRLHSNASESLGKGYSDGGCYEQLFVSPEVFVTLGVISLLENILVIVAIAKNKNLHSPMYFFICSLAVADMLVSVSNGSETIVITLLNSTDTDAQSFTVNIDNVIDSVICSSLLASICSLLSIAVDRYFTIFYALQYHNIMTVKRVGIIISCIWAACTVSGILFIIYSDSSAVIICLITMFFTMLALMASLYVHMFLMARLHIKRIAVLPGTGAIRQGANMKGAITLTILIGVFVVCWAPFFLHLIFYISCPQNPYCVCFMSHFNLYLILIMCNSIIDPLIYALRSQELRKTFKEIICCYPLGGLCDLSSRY
#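 Material: human MC4R-expressing U2OS cells. Probe or stimulus: Melanotan II challenge. Dosing: 6.5 µM single dose. Times: 30-min compound, 1-h challenge, 1-h detection, room temperature. Technique: TR-FRET with Eu-cAMP and labeled anti-cAMP, 671 nm. Replication: singlicate.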
# NTR1 ag: agonists of human NTR1, primary screen, imaging, U2OS cells, beta-arrestin-GFP, high content | Neurotensin receptor type 1 (Homo sapiens), P30989 | NTR1-U2OS beta-arrestin-GFP spot imaging, agonist mode | activation, % at 20 µM | 330,000 compounds, 0.17% hits | AID 493036, 2011;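 active = activation at or above 40% of the spot to cytoplasm intensity ratio, with at least 20 cells analyzed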;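 note: 0% = DMSO without peptide and 100% = 100 nM NTR1 peptide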
# NR1D1 modulator: modulators of Rev-erb alpha DNA binding, primary screen, biochemical, FITC-DNA, fluorescence polarization, uHTS. Nuclear receptor subfamily 1 group D member 1 (Homo sapiens), P20393. Rev-erbα–FITC-DNA binding, 90 min. activity, % at 10 µM. 370,000 compounds, 0.79% hits;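 active = activity above about 14%, limit read from the data; passing the limit was not always enough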;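 note: 0% = DMSO wells with 35 nM protein and 100% = DMSO wells with 750 nM protein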
# MC4R barr agon: MC4R agonists recruiting beta-arrestin, primary screen, cell-based, luminescence, agonist arm of biased-ligand search | Melanocortin receptor 4 (Homo sapiens), P32245 | U2OS MC4R beta-arrestin complementation; percent of melanotan II response, DMSO zero | activation, % at 8.9 µM | 360,000 compounds, 0.98% hits | AID 540308, 2011;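 active = activation above a per-plate cutoff, the mean activation of sample wells on that plate plus 3 SD, cut at about 8% in these data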
# PG9 binder: binders of HIV-1 gp120 antibody PG9, primary screen, biochemical, TR-FRET; 360,000 compounds, 0.43% hits; TR-FRET gp120-PG9 antibody binding; inhibition, % at 6.7 µM; AID 624416, 2012; in the data active = inhibition above about 8.5%
# PG9 binder conf: binders of anti-gp120 antibody PG9, confirmation, biochemical, TR-FRET. 1,500 compounds, 90% hits. inhibition, % at 6.7 µM. AID 651571, 2012. TR-FRET PG9 antibody binding. shares compounds with PG9 binder; in the data active = inhibition above about 9%
# PGV04 counter: binders of control antibody PGV04, counter-screen for PG9 antibody binder project, biochemical, TR-FRET, distinct HIV envelope site | inhibition, % at 6.7 µM | 1,500 compounds, 95% hits | AID 651604, 2012 | shares compounds with PG9 binder | TR-FRET PGV04 antibody-gp120 binding; in the data active = inhibition above about 9.5%
# PG9 binder DR: small-molecule binders of antibody PG9, dose response, biochemical, TR-FRET, HIV-1 gp120 antibody | TR-FRET PG9 antibody-gp120 binding inhibition | 95 tested, under 10 active | AID 651848, 2012 | IC50, µM | shares compounds with PG9 binder; in the data active = IC50 below about 10 µM
# PGV04 binding DR: binders of control antibody PGV04, dose response, counter-screen for PG9 antibody binder project, biochemical, TR-FRET, distinct HIV envelope site | AID 651937, 2012 | 95 compounds, 20% hits | shares compounds with PG9 binder | TR-FRET binding to control antibody PGV04 | IC50, µM
# PG126 DR counter: binders of control antibody PG126, dose response, counter-screen for PG9 antibody binder project, biochemical, TR-FRET, distinct HIV envelope site; shares compounds with PG9 binder; TR-FRET binding to antibody PG126, counterscreen; IC50, µM; 95 compounds, 20% hits; AID 651939, 2012
# * = called active by the depositor; i = inactive; nt = not tested or not shown. Only some compounds are listed: those with a hit (about 2.5% of all), similar ones and a draw of the others. Cut-off read from the data, not from the text of the source, unless noted: active = IC50 below about 9 µM; inactive = the rest.
SMILES,MC4R antag cAMP,NTR1 ag,NR1D1 modulator,MC4R barr agon,PG9 binder,PG9 binder conf,PGV04 counter,others
Cc1ccc(-c2nc3cccnc3s2)cc1NC(=O)C1c2ccccc2Oc2ccccc21,11.5,0.6,4.8,0.2,19.1*,30.0*,63.2*,
CCOc1ccc(NC(=O)C2CCCN(S(=O)(=O)c3ccc4[nH]c(=O)ccc4c3)C2)cc1 (stereo not drawn),8.0,-0.5,6.8,1.0,11.1*,38.0*,63.4*,
Cc1nc(N2CCN(c3ccccn3)CC2)c2c(C)c(C(=O)Nc3ccccc3F)sc2n1,3.9,6.1,14.8,0.0,2.2,nt,nt,
COc1ccc2c(C)cc(SCC(=O)NC3CCCC3)nc2c1,0.8,0.0,4.6,-2.0,11.2*,15.2*,29.2*,
Cc1ccc(C2C(C(=O)c3cc4ccccc4o3)=C(O)C(=O)N2CCN2CCOCC2)cc1 (stereo not drawn),12.8,-0.2,0.7,-2.2,10.3*,26.6*,35.2*,
CC(=O)N1CCN(C(=O)c2ccc(CNC(=O)c3cccc(Br)c3)cc2)CC1,nt,nt,-7.7,nt,nt,nt,nt,
Cc1cc(C(=O)COC(=O)CNS(=O)(=O)c2ccc3ccccc3c2)c(C)n1-c1ccccc1,13.2,-0.7,-3.0,-1.7,2.1,nt,nt,
COC(=O)c1nn(-c2ccc(C)cc2)c2nnc(Cc3ccccc3)c(=O)n12,4.2,-0.9,-4.3,0.3,23.1*,18.9*,28.0*,
COc1ccc(C(=O)NNC(=O)C(C)NC(=O)c2ccccc2NC(=O)c2ccco2)cc1 (stereo not drawn),11.1,0.4,-2.7,-1.8,-0.1,nt,nt,
N#Cc1cc2c(nc1SCC(=O)NCc1ccc3c(c1)OCO3)CCCCC2,1.9,1.5,10.9,-1.0,13.5*,16.5*,25.9*,
Cn1c(SCC(=O)N2CCc3ccccc32)nnc1-c1ccc(S(=O)(=O)N2CCCC2)cc1,19.7,-0.3,1.4,1.7,9.5*,17.4*,25.4*,
CCN(c1ccc(C(=O)CN2C(=O)NC3(CCOc4ccccc43)C2=O)cc1)S(C)(=O)=O (stereo not drawn),3.0,4.5,-6.6,0.6,9.8*,33.6*,32.4*,PG9 binder DR=>67;PGV04 binding DR=>67;PG126 DR counter=>67
Cc1cc2cc(CN(Cc3ccco3)C(=O)NCc3ccccc3)c(=O)[nH]c2cc1C,1.2,-0.2,1.1,0.7,1.5,nt,nt,
COc1cccc2cc(C(=O)C3=C(O)C(=O)N(CCN4CCOCC4)C3c3cccc(Cl)c3)oc12 (stereo not drawn),13.0,0.1,4.2,2.3,18.0*,26.7*,38.1*,
Clc1cccc2c1Sc1ccccc1CC2N1CCNCC1 (stereo not drawn),1.3,0.1,10.5,2.1,1.8,nt,nt,
O=C(NCc1ccccc1)N1CCN(Cc2nc3ccccc3c(=O)[nH]2)CC1,nt,nt,0.2,nt,nt,nt,nt,
CCCCn1c(SCC(=O)NCc2ccccc2)nc2ccc(N3CCOCC3)cc2c1=O,1.1,1.1,-1.1,-1.5,19.3*,34.7*,55.5*,
CCn1c2c(c3cc(Br)ccc31)CCC/C2=N\O,12.9,11.6,13.9,-1.1,16.2*,19.8*,31.5*,
COc1cc(C(=O)Nc2nccs2)ccc1OCc1c(C)noc1C,13.9,-0.2,-0.1,4.1,2.2,nt,nt,
CCN(CC)CCN1C(=O)C(O)=C(C(=O)c2cc3cccc(OC)c3o2)C1c1ccc(F)cc1 (stereo not drawn),6.4,-1.3,-0.2,-2.0,14.2*,30.2*,36.8*,
CCOC(=O)COc1cccc2c(=O)n(CC(=O)N3CCc4ccccc43)ccc12,-7.0,2.3,14.6,0.1,14.5*,21.0*,25.5*,
COC(=O)[C@]12C[C@H](CC(=O)NCc3ccc(C)o3)C(=O)N(Cc3ccc(Cl)cc3Cl)C1=C[C@H](C(C)C)O[C@@H]2C1CC1,nt,nt,-7.3,nt,nt,nt,nt,
O=C(CCl)Nc1ccc(C(=O)NCC2COc3ccccc3O2)cc1 (stereo not drawn),nt,nt,2.8,nt,nt,nt,nt,
N#Cc1cccc(S(=O)(=O)NCCOc2ccccc2F)c1,8.5,-2.6,3.6,-0.6,0.4,nt,nt,
O=S1(=O)c2c(cccc2N2CCC[C@H]2CO)OCCCN1C1CC1,nt,nt,1.8,nt,nt,nt,nt,
SMILES,MC4R antag cAMP,NTR1 ag,NR1D1 modulator,MC4R barr agon,PG9 binder,PG9 binder conf,PGV04 counter,others
C=CS(=O)(=O)N(Cc1ccc(F)cc1)C(=C)C(=O)OC,nt,nt,-7.5,nt,nt,nt,nt,
CCCC(=O)O[C@]1(C(=O)CO)CCC2[C@@H]3CCC4=CC(=O)CC[C@]4(C)C3[C@@H](O)C[C@@]21C (stereo partly drawn),nt,nt,-2.4,nt,nt,nt,nt,
S=c1nc(Cc2ccc(Cl)cc2)[nH]c2ccccc12,-8.4,2.2,10.3,8.9*,15.6*,8.2,11.2*,
CCC(=O)c1cn(CC(=O)Nc2cccc(C)c2C)c2ccccc12,2.0,-0.5,2.8,1.1,9.9*,18.9*,23.1*,
O=C(Nc1ccccc1C(F)(F)F)O[C@@H]1CC[C@@]23CCCN2C(=O)CCC[C@H]3C1,nt,nt,-2.5,nt,nt,nt,nt,
S=c1nc(COc2ccccc2)[nH]c2ccccc12,13.2,3.3,12.1,1.4,12.8*,9.2*,9.4*,
CC(C)C[C@@H]1COc2cccc(N3CCCC3)c2S(=O)(=O)N1,nt,nt,-5.8,nt,-0.7,nt,nt,
Cc1nc(SCC(=O)NCc2ccccc2)c2c(=O)n(C)c(=O)n(C)c2n1,7.4,1.8,0.2,0.3,13.5*,5.4,8.1,
CSc1ccc(C#N)cc1NC(=O)c1ccc(Cl)cc1Cl,10.1,1.1,9.8,-0.6,10.7*,19.4*,23.8*,
COC(=O)C1CN(Cc2ccc(F)cc2)CCS(=O)(=O)N1Cc1ccc(C)cc1 (stereo not drawn),nt,nt,-6.1,nt,nt,nt,nt,
CCCCCCCCNC(=O)C1CSCCS(=O)(=O)N1Cc1ccc(OC)cc1 (stereo not drawn),nt,nt,-4.3,nt,nt,nt,nt,
CNc1nc(N)c([N+](=O)[O-])c(NC2CCCCC2)n1,-7.9,6.5,-0.4,0.2,-0.7,nt,nt,
Cc1ccc(-c2c3c(nc4sc(C(N)=O)c(N)c24)CCC3)cc1,4.3,3.4,2.5,4.5,0.3,nt,nt,
